Assays:
[1] = Time-dependent degradation of ONOO^− monitored by UV-visible spectroscopy; assay type: biochemical; settings: Cu^II(atsm) at 10 µM; ONOO^− in high pH solution (alone 53 ± 3 min)
α-synuclein [2] = biological target: T1, α-synuclein (Homo sapiens, UniProt P37840); assay: 2D [1H,15N] HSQC NMR titration of 15N-labeled α-synuclein; assay type: binding; settings: increasing concentrations titrated in
α-synuclein [3] = biological target: T1, α-synuclein; assay: α-Synuclein amyloid fibril formation; assay type: biochemical; settings: unpublished data
[4] = tested on: differentiated SH-SY5Y cells; assay: MTS cell viability, SIN-1–induced toxicity; assay type: cell-based, human; settings: added to cell culture 5 min after SIN-1; unpublished data
[5] = tested on: differentiated SH-SY5Y cells; assay: 3-NT levels in cell media by ELISA after SIN-1; assay type: cell-based, human; settings: 40 µM pretreatment before SIN-1
In short: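 Human SH-SY5Y cells were differentiated with 10 µM retinoic acid in 1.5% FCS medium for 3 d, then given fresh medium for another 3 d. Cells were preincubated with test compound (10, 20, 40 µM) for 5 min, then exposed to 3 mM SIN-1 for 90 min. Media were coated in pH 9.6 carbonate buffer for ELISA at 22°C: rabbit […] 1:2000, HRP secondary, TMB, A450.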

[6] = Rat pharmacokinetic study; assay type: in vivo, Sprague Dawley rats
In short: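 Fasted male Sprague Dawley rats (6–8 wk, ~280 g) received 20 mg/kg by oral gavage as a 6 mg/ml suspension (n = 3). Another group (n = 3) got 5 mg/kg by i.v. jugular-cannula infusion at 0.05 ml/min, as a 3 mg/ml solution in 20% DMSO/80% propylene glycol. Serial blood was taken to 24 h; plasma was acetonitrile-precipitated and analysed by LC-MS.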

[7] = Mouse pharmacokinetic and brain uptake study; assay type: in vivo, C57BL/6 mice
In short: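 Male C57BL/6 mice, 11 wk old, got a single 30 mg/kg oral gavage dose (7.5 mg/ml suspension in standard suspension vehicle). Plasma and brain were sampled at time points up to 24 h, n = 3 per point, under pentobarbitone anaesthesia. Samples were acetonitrile-precipitated and quantified against matrix-matched standards. Quantitation limits: 5 ng/ml plasma, 10 ng/g brain. Brain/plasma ratio taken from AUC0-6h.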

[8] = tested on: MPTP-lesioned C57BL/6 mice; assay: Stereological SNpc neuron counts, MPTP-lesioned wild-type mice; assay type: in vivo; settings: for increase in number of SNpc neurons vs vehicle-treated MPTP-lesioned mice: started 1 d after lesion, 20 d
[9] = tested on: 6-OHDA-lesioned C57BL/6 mice; assay: Stereological SNpc neuron counts, 6-OHDA-lesioned mice; assay type: in vivo; settings: 30 mg/kg, started 3 d after 6-OHDA lesion, 20 d
In short: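 6-OHDA lesion in the right substantia nigra of 2-mo-old C57BL/6 mice; dosing started 3 d post-lesion. Mice were perfused with cold PBS. The right hemisphere was fixed overnight in 4% paraformaldehyde in 0.1 M phosphate buffer at 4°C. Nissl-stained SNpc neurons were counted stereologically with an unbiased 45 µm × 35 µm counting frame.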

[10] = tested on: hA53T α-synuclein tg mice; assay: Stereological nigral cell counts, hA53T α-synuclein tg mice; assay type: in vivo; settings: 30 mg/kg, 20 d
In short: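 hA53T α-synuclein tg mice and C57BL/6 x C3H background controls, 7 mo old, equal sexes, received 30 mg/kg test compound or suspension vehicle by oral gavage for 20 d. The right hemisphere of PBS-perfused brains was fixed overnight in 4% paraformaldehyde at 4°C. Nissl-stained nigral neurons were counted stereologically using a 45 µm × 35 µm unbiased counting frame.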

[11] = tested on: hA53T tg mice lesioned with MPTP; assay: Stereological SNpc neuron counts, MPTP-lesioned hA53T tg mice; assay type: in vivo; settings: 30 mg/kg
In short: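 MPTP was given i.p. as four 10 mg/kg doses at 2-h intervals. Groups: 4-mo-old female C57BL/6 mice and 7-mo-old hA53T α-synuclein tg mice, equal sexes. From 1 d post-lesion, mice got 15 or 30 mg/kg test compound or suspension vehicle by oral gavage for […]; saline sham-lesioned controls got vehicle. Perfused brains, right hemisphere fixed in 4% paraformaldehyde; Nissl-stained SNpc counted stereologically (45 × 35 µm frame).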

[12] = tested on: MPTP-lesioned C57BL/6 mice; assay: Pole test, MPTP-lesioned wild-type mice; assay type: in vivo
In short: (§1)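 Oral gavage of 15 or 30 mg/kg test compound or suspension vehicle began 1 d post-lesion. Saline sham-lesioned controls received vehicle. Pole test (Tturn, Ttotal) was run after 19 d of treatment.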

[13] = tested on: hA53T α-synuclein tg mice; assay: Pole test, hA53T α-synuclein tg mice; assay type: in vivo; settings: 30 mg/kg
[14] = tested on: hA53T tg mice lesioned with MPTP; assay: Pole test, MPTP-lesioned hA53T tg mice; assay type: in vivo
In short: as §1

[15] = tested on: 6-OHDA-lesioned C57BL/6 mice; assay: Amphetamine-induced rotation, 6-OHDA model; assay type: in vivo; settings: 30 mg/kg, 6-OHDA-lesioned mice
In short: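 Partial 6-OHDA lesion: 2 µl injected into the right substantia nigra of 2-mo-old C57BL/6 mice, 3.0 mm AP, 1.1 mm lateral, 4.7 mm DV from bregma. Amphetamine-induced rotation was tested 3 d post-lesion, before dosing, to confirm lesion size. Mice were randomised to test compound or vehicle for 18 d, then rotation was retested.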

TH = TH levels in SNpc of MPTP-lesioned mice; assay type: in vivo
In short: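 MPTP lesion: four i.p. doses of 10 mg/kg at 2-h intervals; 15 or 30 mg/kg oral gavage from the next day. For TH immunostaining, 30 µm coronal SNpc sections were post-fixed in 4% PFA and boiled in citrate buffer (pH 6.0). They were blocked with normal goat serum and incubated overnight at room temperature with rabbit anti-TH 1:3000, then HRP secondary for 2 h and DAB. Western blots were normalised to GAPDH or β-actin.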

MPTP-lesioned mice = assay: Dopamine measurement of mouse striatum; assay type: in vivo; settings: 30 mg/kg
In short: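 MPTP lesion: four i.p. doses of 10 mg/kg at 2-h intervals. Starting the next day, mice received 30 mg/kg test compound or suspension vehicle by oral gavage. Right striatum was homogenised by pulse sonication in 0.4 M perchloric acid with 0.15% sodium metabisulfite and 0.05% EDTA disodium salt for dopamine measurement.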

VMAT2 [16] = assay: VMAT2 levels in MPTP-lesioned mice; assay type: in vivo; settings: for increase in VMAT2 levels: 3–4-mo-old MPTP-lesioned mice
In short: (§2)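 MPTP lesion: four i.p. doses of 10 mg/kg at 2-h intervals. Test compound (15 or 30 mg/kg) or vehicle was given by oral gavage from the next day for 21 d. Brain homogenate (~20 µg) was reduced, heated to 90°C for 5 min, run on 10% SDS-PAGE and blotted to nitrocellulose. Densitometry was normalised to GAPDH or β-actin and expressed as percentage of vehicle.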

VMAT2 [17] = assay: VMAT2 microPET imaging with 18F-AV133, MPTP-lesioned 18-mo-old mice; assay type: in vivo; settings: 18 mo MPTP-lesioned mice, 30 mg/kg
In short: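 Female B6C3H x HeJ mice, 18 mo old, had baseline VMAT2 microPET: 500 µCi 18F-AV-133 by tail vein, imaged for 30 min. They were then lesioned with 4 × 10 mg/kg MPTP. Treatment at 30 mg/kg or vehicle began the following day and ran 21 d, after which microPET imaging was repeated.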

α-synuclein [18] = assay: α-Synuclein levels in SNpc, MPTP-lesioned wild-type mice; assay type: in vivo
In short: as §2

α-synuclein [19] = assay: α-Synuclein levels in SNpc, MPTP-lesioned hA53T α-synuclein tg mice; assay type: in vivo
In short: as §2

α-synuclein [20] = assay: α-Synuclein levels, hA53T α-synuclein tg mice not MPTP-lesioned; assay type: in vivo; settings: unpublished data
SNCA = SNCA gene expression by qPCR, MPTP-lesioned WT mice; assay type: in vivo
[21] = tested on: hA53T α-synuclein tg mice; assay: Novel object recognition; assay type: in vivo; settings: 30 mg/kg for 20 d
In short: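 hA53T α-synuclein tg mice, 7 mo old, equal sexes, received 30 mg/kg test compound or vehicle by oral gavage for 20 d. Novel object test with Lego blocks: 10-min training with two objects, 1-h delay, then one familiar object replaced by a novel 1.5 × 1.5 × 2.0 cm object. Index = time with novel object / time with familiar object.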

[22] = tested on: hA53T α-synuclein tg mice; assay: Y-maze test, hA53T tg mice; assay type: in vivo; settings: 30 mg/kg, vehicle-treated 30%
synaptophysin = assay: Synaptophysin levels in striatum of hA53T tg mice; assay type: in vivo; settings: 30 mg/kg
In short: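 hA53T tg mice, 7 mo old, were given 30 mg/kg or vehicle by oral gavage for 20 d. Striatal homogenate (~20 µg) was reduced with β-mercaptoethanol, heated to 90°C for 5 min, run on 10% SDS-PAGE and blotted to nitrocellulose. Synaptophysin densitometry was normalised to GAPDH or β-actin and expressed as percentage of vehicle.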

[23] = Overt toxicity observation in animal studies; assay type: in vivo; settings: studies of this paper and a longer term 12-mo trial in wild-type animals
[24] = tested on: low copy mice overexpressing human G93A SOD1; settings: ref Soon et al., 2011, cited from earlier work
[25] = single oral 20 mg/kg, male Sprague Dawley rats
[26] = single oral 30 mg/kg, C57BL/6 mice

CN=C([S-])N/N=C(C)/C(C)=N/NC([S-])=NC.[Cu+2] [Cu^II(atsm), copper(II)diacetylbis(N(4)-methylthiosemicarbazonato)]
ONOO^− half-life [1]: ~0.193 ± 0.0083 h
direct interaction between α-synuclein and compound (HSQC spectra) (α-synuclein [2]): no direct interaction
inhibition of formation of α-synuclein fibrils (α-synuclein [3]): did not inhibit the formation of α-synuclein fibrils
protective effect in posttreatment paradigm [4]: no protective effect was observed
reduction in nitrotyrosine (3-NT) levels [5]: 51%
apparent oral bioavailability ([6]; oral 20 mg/kg vs intravenous 5 mg/kg, rats): 53 ± 5%
Tmax [6, 25]: 10 h
elimination half-life [6, 25]: 3.1 ± 0.4 h
Cmax ([6]; single oral 20 mg/kg, male Sprague Dawley rats, plasma): 0.4881 ± 0.067 µg/mL
maximum concentration of the compound in the brain ([7]; based on Cmax levels, oral 30 mg/kg mice): ~0.6 µM
brain Cmax [7, 26]: 0.198 ± 0.061 µg/mL
brain Tmax [7, 26]: 2 h
brain/plasma ratio (AUC0-6h) [7, 26]: 0.32
plasma Cmax [7, 26]: 0.591 ± 0.203 µg/mL
plasma Tmax [7, 26]: 1 h
apparent elimination half-life ([7]; single oral 30 mg/kg, C57BL/6 mice, plasma): ~3.3 h
increase in number of SNpc neurons vs vehicle-treated MPTP-lesioned mice ([8]; 15 mg/kg oral gavage): 43%
increase in number of SNpc neurons vs vehicle-treated MPTP-lesioned mice ([8]; 30 mg/kg oral gavage): 61%
effect on cell numbers of nonlesioned wild-type mice ([8]; nonlesioned wild-type mice): no effect
increase in number of SNpc dopaminergic neurons [9]: 26%
increase in total nigral cells [10]: 14%
increase of SNpc neurons [11]: 15%
decrease of Tturn and Ttotal times ([12]; 15 mg/kg): did not reach statistical significance
faster Ttotal (pole test) vs MPTP-lesioned vehicle ([12]; 30 mg/kg): 2.2 s
faster Tturn (pole test) vs MPTP-lesioned vehicle ([12]; 30 mg/kg): 1.5 s
effect on motor performance of nonlesioned wild-type mice ([12]; nonlesioned wild-type mice): no effect
improvement in Ttotal times [13]: not statistically significant
Tturn (pole test) ([13]; vehicle 3.9 ± 0.5 s): 1.1 ± 0.3 s
improvement in Ttotal [14]: 37%
improvement in Tturn [14]: 49%
Tturn (pole test) ([14]; vehicle 2.4 ± 0.4 s): 1.2 ± 0.1 s
Ttotal (pole test) ([14]; vehicle 6.1 ± 0.8 s): 3.9 ± 0.2 s
reduction in amphetamine-induced rotational behavior vs controls [15]: 45%
TH mRNA transcript levels (qPCR, SNpc) (TH): rescued
increase in TH levels (Western blot) (TH; 15 mg/kg): 42%
increase in TH levels (Western blot) (TH; 30 mg/kg): 45%
immunostaining of TH in SNpc (TH; either 15 or 30 mg/kg): increased immunostaining
increase in dopamine levels vs untreated MPTP-lesioned animals (MPTP-lesioned mice): 122%
increase in VMAT2 levels (VMAT2 [16]; 15 mg/kg): 13%
increase in VMAT2 levels (VMAT2 [16]; 30 mg/kg): 12%
VMAT2 transcripts (qPCR, SNpc) (VMAT2 [16]; MPTP-lesioned animals): levels were restored to those similar to the wild-type animals
increase in VMAT2 protein levels in striatum (Western blot) (VMAT2 [16]; older (18 mo) MPTP-lesioned mice): 60%
increase in 18F-AV133 ligand binding vs vehicle control lesioned mice (VMAT2 [17]): 142%
α-synuclein dimers, % of control-treated (α-synuclein [18]): 76%
α-synuclein monomer levels (α-synuclein [18]): no changes
reduction in α-synuclein monomer levels (α-synuclein [19]; MPTP-lesioned hA53T tg mice): 12%
α-synuclein dimers, % of control-treated (α-synuclein [19]; MPTP-lesioned hA53T α-synuclein tg mice): 83%
α-synuclein levels vs vehicle treatment (α-synuclein [20]): did not lead to any significant differences
SNCA gene regulation (qPCR) (SNCA): recovered to levels of unlesioned WT mice
increase in interactions with the novel object vs vehicle-treated mice [21]: 73%
mean novel arm entries (Y-maze) [22]: 42%
increase in synaptophysin levels vs vehicle-treated tg mice (synaptophysin): 31%
overt toxicity [23]: No overt toxicity
motor phenotype in ALS tg mouse model ([24]; pre- and postsymptomatic treatment regimes): successful in rescuing the motor phenotype
survival in ALS tg mouse model [24]: increased survival rates

From article PMC3328361 (The Journal of Experimental Medicine, 2012)
